Among the data in ChEMBL document CHEMBL1158464, “Structure-activity relationships and cancer-cell selective toxicity of novel inhibitors of glioma-associated oncogene homologue 1 (Gli1) mediated transcription” (J Med Chem, 2009) are inhibition and Activity values, retold here.

The source made the active and inactive calls. The rule behind the calls is not given here.

Data set [1] concerns the target T1, Zinc finger protein GLI1 (Homo sapiens) (UniProt P08151).
T1 sequence (whole entry): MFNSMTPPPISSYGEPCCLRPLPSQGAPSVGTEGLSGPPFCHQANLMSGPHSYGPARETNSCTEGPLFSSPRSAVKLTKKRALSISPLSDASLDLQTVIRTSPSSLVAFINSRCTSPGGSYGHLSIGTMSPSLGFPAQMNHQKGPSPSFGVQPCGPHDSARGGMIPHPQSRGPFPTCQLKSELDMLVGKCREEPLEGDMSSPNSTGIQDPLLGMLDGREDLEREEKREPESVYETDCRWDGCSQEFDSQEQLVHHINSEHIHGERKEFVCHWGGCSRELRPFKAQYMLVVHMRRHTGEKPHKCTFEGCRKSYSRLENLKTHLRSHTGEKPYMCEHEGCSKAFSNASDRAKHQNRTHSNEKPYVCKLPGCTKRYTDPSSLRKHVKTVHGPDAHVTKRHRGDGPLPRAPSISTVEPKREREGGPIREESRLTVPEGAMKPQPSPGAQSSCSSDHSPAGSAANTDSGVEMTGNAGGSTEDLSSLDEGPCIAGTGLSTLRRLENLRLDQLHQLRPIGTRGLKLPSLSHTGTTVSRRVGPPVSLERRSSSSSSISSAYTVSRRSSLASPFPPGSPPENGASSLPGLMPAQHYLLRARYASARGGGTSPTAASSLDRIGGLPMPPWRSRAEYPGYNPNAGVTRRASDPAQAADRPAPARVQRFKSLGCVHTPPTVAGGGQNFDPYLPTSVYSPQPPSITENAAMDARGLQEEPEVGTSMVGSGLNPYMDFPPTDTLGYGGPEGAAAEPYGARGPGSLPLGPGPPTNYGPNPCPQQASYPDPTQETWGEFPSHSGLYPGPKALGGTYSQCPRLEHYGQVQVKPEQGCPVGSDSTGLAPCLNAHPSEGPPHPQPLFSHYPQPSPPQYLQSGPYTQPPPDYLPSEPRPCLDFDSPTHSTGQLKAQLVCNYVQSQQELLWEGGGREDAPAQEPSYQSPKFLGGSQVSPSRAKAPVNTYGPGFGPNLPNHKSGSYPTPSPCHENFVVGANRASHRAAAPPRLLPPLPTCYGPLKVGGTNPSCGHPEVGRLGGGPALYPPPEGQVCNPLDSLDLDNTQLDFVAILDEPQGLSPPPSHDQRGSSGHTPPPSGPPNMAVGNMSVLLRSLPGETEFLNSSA
The data set can be described thus: Inhibition of exogenously transfected human Gli1-mediated transcriptional activity in mouse C3H10T1/2 cells at 40 uM after 24 hrs by luciferase reporter gene assay. In kind it is cell-based. Conditions: C3H 10T1/2. The method in brief: (§1)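 They were replated 18 h later, given compound or DMSO 6 h after plating, and exposed for 24 h at 37 °C, 5% CO2. Lysate was read by dual luciferase as firefly/Renilla, triplicate, DMSO = 0%. IC50 came from curve fitting.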
(In general: A reporter such as luciferase makes a cellular process visible.)

Data set [2] relates to LN-229. The data set can be described thus: Cytotoxicity against human LN229 cells at 40 uM/well after 68 hrs by alamar blue assay. In kind it is functional, cell-based. The gist of the method:
(§2)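 Cells plated in appropriate medium 24 h before compound. A 10 mM DMSO stock was diluted in EMEM to 160 µM (4×) and added in triplicate to a final 40 µM. Incubated 68 h at 37 °C, then Alamar Blue for 4 h at 37 °C. Fluorescence read at ex 510/em 590 nm. Viability taken relative to DMSO control wells.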
(In general: Resazurin is reduced to fluorescent resorufin, in cell work by metabolically active cells.)

Data set [3] has as its system HepG2. The data set can be described thus: Cytotoxicity against human HepG2 cells at 40 uM/well after 68 hrs by alamar blue assay. In kind it is functional, cell-based. The method in brief:
as §2

For data set [4], the system named is MDA-MB-231. The experiment in a line: Cytotoxicity against human MDA-MB-231 cells at 40 uM/well after 68 hrs by alamar blue assay. In kind it is functional, cell-based. The method in brief:
as §2

In data set [5] the target is T1, Zinc finger protein GLI1 (Homo sapiens). The data set can be described thus: Inhibition of exogenously transfected human Gli1-mediated transcriptional activity in mouse C3H10T1/2 cells at 20 uM after 24 hrs by luciferase reporter gene assay. The following applies: C3H 10T1/2. In kind it is cell-based. The method in brief:
as §1

For data set [6], the system named is DU-145. The experiment in a line: Cytotoxicity against human DU145 cells at 40 uM/well after 68 hrs by alamar blue assay. In kind it is functional, cell-based. The gist of the method: as §2
The subject of data set [7] is Daoy. The experiment in a line: Cytotoxicity against human DaOY cells at 40 uM/well after 68 hrs by alamar blue assay. In kind it is functional, cell-based. The method in brief:
as §2

Data set [8] has as its system SJRH30. The experiment in a line: Cytotoxicity against human Rh30 cells at 40 uM/well after 68 hrs by alamar blue assay. In kind it is functional, cell-based. The gist of the method:
as §2

For data set [9], the system named is Raji. The experiment in a line: Cytotoxicity against human Raji cells at 40 uM/well after 68 hrs by alamar blue assay. In kind it is functional, cell-based. The gist of the method:
as §2

For data set [10], the system named is BJ. The experiment in a line: Cytotoxicity against human TERT-immortalized human BJ cells at 40 uM/well after 68 hrs by alamar blue assay. In kind it is cell-based. The gist of the method: as §2

Take `COc1ccc2c(c1)c(CC(=O)NCCc1ccc(O)cc1)c(C)n2C(=O)c1ccc(Cl)cc1`: the inhibition entry in data set [1] and in data set [5] was “Active” throughout. Moreover, the result in data set [2] and in data set [3] was inactive. The outcome in data set [4], in [6], in [7], in data set [8] and in data set [9] was Active. Moreover, the Activity entry in [10] was “Non-toxic”.

Take `C[C@H](COC(=O)NCCc1ccc(O)cc1)c1cccc(C(=O)c2ccccc2)c1`: the inhibition entry in data set [1] and in data set [5] was “Active” throughout. The result in [2] and in data set [3] was inactive. Further, the outcome in data set [4], in data set [6], in data set [7], in [8] and in [9] was Active. Also, in [10], the Activity entry is listed as “Non-toxic”.

`C[C@H](C(=O)NCCc1ccc(O)cc1)c1cccc(C(O)c2ccccc2)c1` (stereo partly specified): the outcome in data set [2] and in data set [3] was inactive. Further, the outcome in [4], in data set [6], in [7], in data set [8] and in data set [9] was Active. Also, in data set [10], the Activity entry is “Non-toxic”.

Turning to `C[C@H](CNC(=O)c1ccc(O)cc1)c1cccc(C(=O)c2ccccc2)c1`, the inhibition entry in data set [1] and in [5] was “Active” each time. Further, the outcome in data set [2] and in data set [3] was inactive. Moreover, the outcome in data set [4], in data set [6], in [7], in [8] and in data set [9] was Active. In data set [10], the Activity entry is listed as “Non-toxic”.

For `COc1ccc(CCNC(=O)[C@@H](C)c2cccc(C(=O)c3ccccc3)c2)cc1`, the inhibition result in data set [1] and in data set [5] was “Active” each time. Also, the result in data set [2] and in data set [3] was inactive. For the same molecule, the outcome in data set [4], in [6], in data set [7], in [8] and in data set [9] was Active. In addition, the Activity result in [10] is given as “Non-toxic”.

As for `C[C@H](C(=O)NCCc1ccc(O)cc1)c1cccc(Cc2ccccc2)c1`, the result in data set [2] and in [3] was inactive. Moreover, the result in [4], in [6], in data set [7], in data set [8] and in [9] was Active. The Activity result in [10] is “Non-toxic”.

For the molecule `CC(C)Cc1ccc(C(C)C(=O)NCCc2ccc(O)cc2)cc1` (stereo unspecified), the outcome in data set [2] and in data set [3] was inactive. Also, the outcome in data set [4], in [6], in data set [7], in [8] and in data set [9] was Active. The Activity entry in [10] was “Non-toxic”.

On to `C[C@H](C(=O)NCCc1ccccc1O)c1cccc(C(=O)c2ccccc2)c1`, for which the result in data set [2] and in data set [3] was inactive. In addition, the outcome in [4], in [6], in [7], in data set [8] and in data set [9] was Active. The inhibition result in [5] was “Active”. The Activity result in data set [10] is given as “Non-toxic”.

Take `C[C@H](COC(=O)Nc1ccc(O)cc1)c1cccc(C(=O)c2ccccc2)c1`: the inhibition entry in [1] and in [5] was “Active” each time. Moreover, the result in [2] and in data set [3] was inactive. The result in [4], in data set [6], in data set [7], in data set [8] and in [9] was Active. Also, the Activity result in data set [10] is reported as “Non-toxic”.

On to `COc1ccc2cc([C@@H](C)C(=O)NCCc3ccc(O)cc3)ccc2c1`, for which the result in data set [2] and in data set [3] was inactive. In addition, the outcome in [4], in [6], in data set [7], in data set [8] and in data set [9] was Active. Moreover, in data set [10], the Activity result is reported as “Non-toxic”.

`CC(C(=O)NCCc1ccc(O)cc1)c1cccc(C(=O)c2ccccc2)c1` (racemic): the outcome in data set [2] and in [3] was inactive. Moreover, the outcome in data set [4], in data set [6], in [7], in data set [8] and in data set [9] was Active. Moreover, the Activity entry in [10] was “Non-toxic”.

As to `O=C(Cc1cccc(Oc2ccccc2)c1)NCCc1ccc(O)cc1`, the outcome in data set [2] and in data set [3] was inactive. Further, the outcome in data set [4], in data set [6], in data set [7], in [8] and in data set [9] was Active. Also, in data set [10], the Activity result is on record as “Non-toxic”.

Turning to `O=C(Cc1ccc(Oc2ccccc2)cc1)NCCc1ccc(O)cc1`, the outcome in data set [2] and in [3] was inactive. Also, the result in data set [4], in data set [6], in data set [7], in [8] and in data set [9] was Active. Besides, the Activity entry in data set [10] is reported as “Non-toxic”.

Turning to `O=C(Cc1ccccc1Oc1ccccc1)NCCc1ccc(O)cc1`, the result in data set [2] and in data set [3] was inactive. In addition, the result in [4], in [6], in data set [7], in data set [8] and in data set [9] was Active. Besides, in [10], the Activity entry is listed as “Non-toxic”.

On to `COc1ccc2[nH]cc(CC(=O)NCCc3ccc(O)cc3)c2c1`, for which the outcome in data set [2] and in data set [3] was inactive. Moreover, the result in data set [4], in [6], in data set [7], in data set [8] and in data set [9] was Active. For the same molecule, the Activity result in [10] is listed as “Non-toxic”.
